Values belong to the molecule of their own block, whether it stands above or below them.
Columns and labels:
Rattus norvegicus [1] = test: Antiinflammatory activity against carrageenan-induced foot paw edema in rat; assay type: functional
How it was run: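 Carrageenan-induced rat paw edema after oral administration; ED50 taken as the dose lowering the inflammatory response by 50% in the group of animals (n = 4).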

[2] = Effect on nitric oxide release in phosphate-buffered solution in presence of porcine liver esterase by Sievers nitric oxide analyzer; assay type: functional
How it was run: (§1)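 Porcine liver esterase (29 units, suspension in 3.2 M ammonium sulfate) in phosphate buffer (3 mL) at pH 8.0, 37 °C; compound injected as a DMSO solution. NO is swept by N2 to a chemiluminescence analyzer and AUC is quantified against a calibration curve. The time to more than 90% of theoretical NO is read graphically from time vs mol NO/min curves.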

Rattus norvegicus [3] = test: Analgesic activity against sodium chloride-induced abdominal constriction in rat at 68 umol/kg, po after 60 mins; assay type: functional, Abdomen
How it was run: (§2)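 4% NaCl-induced writhing (abdominal constriction) assay in rats after oral dosing; writhing inhibition scored at 30 and 60 min post-dose; reported as % inhibition, mean ± SEM, n = 4.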

[4] = Effect on nitric oxide release in phosphate-buffered solution at pH 7.4 by Sievers nitric oxide analyzer; assay type: functional
How it was run: (§3)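 Compound in DMSO injected into a sealed cell holding deoxygenated 0.1 M phosphate buffer (3 mL, pH 7.4) with 50 µM DTPA at 37 °C. NO is carried by N2 purge to a chemiluminescence analyzer, and AUC is converted with a calibration curve to mol NO/mol compound. The time to about 50% of theoretical NO is read graphically from time vs mol NO/min curves.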

Rattus norvegicus [5] = test: Analgesic activity against sodium chloride-induced abdominal constriction in rat at 68 umol/kg, po after 30 mins; assay type: functional, Abdomen; how it was run: as §2
[6] = Effect on nitric oxide release assessed as time required to detect more than 90% of NO/mol of compound by Sievers nitric oxide analyzer; assay type: functional; how it was run: as §1
[7] = Effect on nitric oxide release phosphate-buffered solution assessed as time required to detect about 50% of NO/mol of compound by Sievers nitric oxide analyzer; assay type: functional; how it was run: as §3
Rattus norvegicus [8] = test: Toxicity in rat assessed as ulcer index at 1.38 mmol/kg, po after 6 hrs; assay type: organism-based; settings: in vivo
How it was run: (§4)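 Rats fasted 24 h (water allowed) were dosed orally in 1.7 mL 1% methylcellulose; vehicle controls received the same. Stomachs were removed 6 h later after CO2 euthanasia. Ulcer index is the summed ulcer length (mm) per stomach averaged over n = 4, given as mean ± SEM.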

Rattus norvegicus [9] = test: Toxicity in rat assessed as ulcer index at 0.08 mmol/kg, po after 6 hrs; assay type: organism-based; settings: in vivo; how it was run: as §4
Rattus norvegicus [10] = test: Analgesic activity against sodium chloride-induced abdominal constriction in rat at 48 umol/kg, po after 30 mins; assay type: functional, Abdomen; how it was run: as §2
Rattus norvegicus [11] = test: Analgesic activity against sodium chloride-induced abdominal constriction in rat at 48 umol/kg, po after 60 mins; assay type: functional, Abdomen; how it was run: as §2
Rattus norvegicus [12] = test: Analgesic activity against sodium chloride-induced abdominal constriction in rat at 277 umol/kg, po after 60 mins; assay type: functional, Abdomen; how it was run: as §2
Rattus norvegicus [13] = test: Analgesic activity against sodium chloride-induced abdominal constriction in rat at 277 umol/kg, po after 30 mins; assay type: functional, Abdomen; how it was run: as §2
Rattus norvegicus [14] = test: Analgesic activity against sodium chloride-induced abdominal constriction in rat at 84 umol/kg, po after 60 mins; assay type: functional, Abdomen; how it was run: as §2
Rattus norvegicus [15] = test: Analgesic activity against sodium chloride-induced abdominal constriction in rat at 84 umol/kg, po after 30 mins; assay type: functional, Abdomen; how it was run: as §2

Activity [2]: 1.9
Structure (SMILES): CC(=O)OCO/N=[N+](\[O-])N1CCC[C@H]1C(=O)OCOC(=O)c1ccccc1OC(C)=O
ED50 (Rattus norvegicus [1]): 314 µmol/kg
Activity (Rattus norvegicus [3]): 65.8%
Activity [4]: 1.1
Activity (Rattus norvegicus [5]): 24.6%
TIME [6]: 0.04 h
TIME [7]: 43 h
UI (Rattus norvegicus [8]): 0.75

Activity [2]: 1.8
Structure (SMILES): COc1ccc2c(c1)c(CC(=O)OCOC(=O)[C@@H]1CCCN1/[N+]([O-])=N/OCOC(C)=O)c(C)n2C(=O)c1ccc(Cl)cc1
UI (Rattus norvegicus [9]): 0
ED50 (Rattus norvegicus [1]): 18.5 µmol/kg
Activity (Rattus norvegicus [10]): 36.3%
Activity [4]: 1.1
Activity (Rattus norvegicus [11]): 61.5%
TIME [6]: 0.0533 h
TIME [7]: 45 h

Structure (SMILES): CC(=O)Oc1ccccc1C(=O)O [ASPIRIN]
ED50 (Rattus norvegicus [1]): 710 µmol/kg
Activity (Rattus norvegicus [12]): 64.3%
Activity (Rattus norvegicus [13]): 56.5%
UI (Rattus norvegicus [8]): 51.4

Structure (SMILES): O=C(O)[C@@H]1CCCN1/[N+]([O-])=N/O
Activity [4]: 2
TIME [6]: 0.0005 h

Structure (SMILES): COc1ccc2c(c1)c(CC(=O)O)c(C)n2C(=O)c1ccc(Cl)cc1 [INDOMETHACIN]
UI (Rattus norvegicus [9]): 64.5
ED50 (Rattus norvegicus [1]): 11.8 µmol/kg
Activity (Rattus norvegicus [14]): 67.6%
Activity (Rattus norvegicus [15]): 51.8%

From ChEMBL document CHEMBL1144043, “Second-generation aspirin and indomethacin prodrugs possessing an O(2)-(acetoxymethyl)-1-(2-carboxypyrrolidin-1-yl)diazenium-1,2-diolate nitric oxide donor moiety: design, synthesis, biological evaluation, and nitric oxide release studies” (J Med Chem, 2008)
